Data as given in ChEMBL document CHEMBL4602675, “The Marine Natural Product Manzamine A Inhibits Cervical Cancer by Targeting the SIX1 Protein” (J Nat Prod, 2020).
The source made the active and inactive calls. The rule behind the calls is not given here.

Assays:
[1] = target: T1, Homeobox protein SIX1 (Homo sapiens) (UniProt Q15475); test: Inhibition of SIX1 in human CaSki cells at 40 uM after 48 hrs by Western blot analysis; type: cell-based; details: Ca-Ski
T1 sequence (whole entry): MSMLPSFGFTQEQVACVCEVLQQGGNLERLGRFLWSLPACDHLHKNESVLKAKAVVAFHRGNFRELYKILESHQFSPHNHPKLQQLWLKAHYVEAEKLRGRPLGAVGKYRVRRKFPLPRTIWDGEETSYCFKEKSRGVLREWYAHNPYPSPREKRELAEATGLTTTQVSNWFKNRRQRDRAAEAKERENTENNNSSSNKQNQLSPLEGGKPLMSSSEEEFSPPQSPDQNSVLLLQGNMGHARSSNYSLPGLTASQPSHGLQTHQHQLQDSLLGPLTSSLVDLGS
Procedure, shortened: (§1)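 Cells seeded at 1 × 10^6 per 100 mm dish and treated next day at 10, 20 or 40 μM for 48 h. Harvested by trypsinization, PBS-washed, and lysed in RIPA buffer with protease inhibitors. Equal protein by colorimetric assay went to SDS-PAGE and PVDF. Primary antibody 1:500, blocked and diluted in 5% nonfat milk/TBST (SIX1) or 3% BSA (CK2α). HRP secondary 1:2000; chemiluminescent detection.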

[2] = target: T1, Homeobox protein SIX1 (Homo sapiens); test: Inhibition of SIX1 in human C33A cells at 40 uM after 48 hrs by Western blot analysis; type: cell-based; details: C-33-A; procedure, shortened: as §1
[3] = target: T1, Homeobox protein SIX1 (Homo sapiens); test: Inhibition of SIX1 in human HeLa cells at 40 uM after 48 hrs by Western blot analysis; type: cell-based; procedure, shortened: as §1
[4] = target: Casein kinase II subunit alpha (Homo sapiens) (UniProt P68400); details: C-33-A, 40 uM
Sequence of Casein kinase II subunit alpha (Homo sapiens) (P68400 whole entry, looked up): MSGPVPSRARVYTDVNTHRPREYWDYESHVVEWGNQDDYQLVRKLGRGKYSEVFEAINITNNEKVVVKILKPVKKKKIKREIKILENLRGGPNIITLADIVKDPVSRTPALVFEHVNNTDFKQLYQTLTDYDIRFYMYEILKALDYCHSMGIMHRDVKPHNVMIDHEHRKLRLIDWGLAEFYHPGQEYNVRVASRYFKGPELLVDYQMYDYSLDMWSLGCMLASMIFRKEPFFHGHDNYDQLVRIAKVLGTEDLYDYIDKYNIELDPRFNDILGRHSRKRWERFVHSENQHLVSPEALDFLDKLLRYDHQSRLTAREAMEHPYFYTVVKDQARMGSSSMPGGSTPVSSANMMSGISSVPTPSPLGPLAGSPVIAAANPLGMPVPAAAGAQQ

[5] = target: Casein kinase II subunit alpha (Homo sapiens) (UniProt P68400); details: SiHa, 40 uM
[6] = target: Casein kinase II subunit alpha (Homo sapiens) (UniProt P68400); details: HeLa, 40 uM
[7] = target: T1, Homeobox protein SIX1 (Homo sapiens); test: Inhibition of SIX1 in human SiHa cells at 40 uM after 48 hrs by Western blot analysis; type: cell-based; procedure, shortened: as §1
[8] = target: Casein kinase II subunit alpha (Homo sapiens) (UniProt P68400); details: Ca-Ski, 40 uM
HeLa = test: Antiproliferative activity against human HeLa cells assessed as reduction in cell viability at 2 to 4 uM incubated up to 72 hrs by CellTiter-Glo assay; type: functional, cell-based
Ca-Ski = test: Antiproliferative activity against human CaSki cells assessed as reduction in cell viability at 2 to 4 uM incubated up to 72 hrs by CellTiter-Glo assay; type: functional, cell-based
SiHa = test: Antiproliferative activity against human SiHa cells assessed as reduction in cell viability at 2 to 4 uM incubated up to 72 hrs by CellTiter-Glo assay; type: functional, cell-based
C-33-A = test: Antiproliferative activity against human C33A cells assessed as reduction in cell viability at 2 to 4 uM incubated up to 72 hrs by CellTiter-Glo assay; type: functional, cell-based
Keratinocyte = test: Cytotoxicity against human Keratinocytes assessed as reduction in cell viability at 4 uM incubated up to 72 hrs by trypan blue staining based cell counting assay
[9] = Toxicity in po dosed mouse; type: organism-based; details: in vivo

SMILES	Activity (HeLa)	Activity (Ca-Ski)	Activity (SiHa)	Activity (C-33-A)	other results
O=c1cc(-c2ccc(O)cc2)oc2cc(O)cc(O)c12	–	–	–	–	inhibition [1]: Active; inhibition [2]: Active; inhibition [3]: Active; inhibition [4]: Active; inhibition [5]: Active; inhibition [6]: Active; inhibition [7]: Active; inhibition [8]: Active
O=CC1=C[C@@]2(O)CC/C=C\CCCCN3CC[C@@H]1[C@]1(C[C@@H]4/C=C\CCCCN4[C@H]12)C3	inactive	inactive	inactive	inactive	–
Oc1cccc2c1[nH]c1c(C3=C[C@@]4(O)CC/C=C\CCCCN5CC[C@@H]3[C@]3(C[C@@H]6/C=C\CCCCN6[C@H]34)C5)nccc12	Active	Active	Active	Active	Activity (Keratinocyte): Toxic
CC(=O)Nc1ccc(O)cc1 [ACETAMINOPHEN]	–	–	–	–	LD50 [9]: 338 mg/kg
O=C1CCCN2[C@@H](CC1)C[C@]13CN4CCCC/C=C\CC[C@](O)(C=C(c5nccc6c5[nH]c5c(O)cccc56)[C@@H]1CC4)[C@H]23	inactive	inactive	inactive	inactive	–
O[C@]12C=C([C@H]3NCCc4c3[nH]c3ccccc43)[C@@H]3CCN(CCCC/C=C\CC1)C[C@@]31C[C@@H]3/C=C\CCCCN3[C@H]12	inactive	inactive	inactive	inactive	–
